# Screening data as filed in PubChem.
# MT1-MMP txn act – MT1-MMP promoter transcription activation; activation factor at 10 µM; HT1080 MT1-MMP promoter luciferase reporter, luminescence, overnight; hits give high values; AID 750; hit rate 0.16% among 86,000;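 active = activation factor of at least 2 for MT1-MMP transcription at 10 µM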
# M1 antagonist – antagonists of rat M1 muscarinic receptor. P08482. CHO-M1 cells, Fluo-4 calcium, ACh EC80 antagonist mode; hits give low values. B-score at 10 µM. hit rate 3.4% among 64,000;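 active = calcium fluorescence response, raw or row-and-column corrected B-score, differing from the plate sample mean either way at a set confidence level, mostly lower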
# RORA act – RORA (human) activation; AID 560; hit rate 1.5% among 65,000; activation, % at 10 µM; CHO-K1 Gal4-RORA LBD luciferase reporter, luminescence; percent increase over mock-subtracted basal signal; P35398;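 active = activation above the mean of all tested compounds plus 3 SD, cut at about 49% in these data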;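 note: 0% = DMSO-treated RORA cells and 100% = added signal equal to DMSO minus mock-transfected cells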
# Target sequence (P35398 whole entry, looked up, the tested form may be a part): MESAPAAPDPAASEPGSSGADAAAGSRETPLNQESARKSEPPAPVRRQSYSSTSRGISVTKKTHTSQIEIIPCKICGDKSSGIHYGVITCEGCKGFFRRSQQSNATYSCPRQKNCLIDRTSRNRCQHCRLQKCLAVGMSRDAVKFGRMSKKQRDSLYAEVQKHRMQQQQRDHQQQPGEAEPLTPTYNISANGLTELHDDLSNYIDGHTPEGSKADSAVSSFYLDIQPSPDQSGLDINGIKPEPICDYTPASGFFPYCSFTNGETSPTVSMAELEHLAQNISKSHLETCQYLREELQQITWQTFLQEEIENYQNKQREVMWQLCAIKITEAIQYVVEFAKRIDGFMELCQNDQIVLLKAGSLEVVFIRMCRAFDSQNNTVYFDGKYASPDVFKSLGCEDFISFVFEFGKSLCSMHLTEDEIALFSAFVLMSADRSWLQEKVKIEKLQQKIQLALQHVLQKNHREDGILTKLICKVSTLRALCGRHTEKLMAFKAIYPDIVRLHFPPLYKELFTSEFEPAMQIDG
# M1 agonist – M1 muscarinic receptor agonism | CHO-M1 cells, Fluo-4 calcium fluorescence, agonist mode; hits give high values | B-score at 10 µM | hit rate 3% among 64,000 | AID 626;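 active = fluorescence rise, raw or as B-score row- and column-corrected plate score, outside the 99.7% band of its plate's samples, either direction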
# SF-1 act – activators of human nuclear receptor SF-1. hit rate 1.9% among 65,000. CHO-K1 Gal4-SF-1 LBD luciferase reporter; % increase over DMSO SF-1-specific signal. Q13285. AID 522. activation, % at 10 µM;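 active = activation above the mean activation of all tested compounds plus 3 SD, cut at about 50% in these data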
#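 Compound – one dose, 10 µM compound, 1% DMSO · Test system – transient Gal4-SF-1 LBD reporter, CHO-K1 · Input – 4,000 cells in each well · Read-out basis – percent activation relative to DMSO median and mock-transfected background · Replicates – single measurement per compound · Technique – steady-glow luciferase luminescence, read after 15 min reagent incubation · Timing – 20 h compound treatment, 37 °C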
# M1 antag conf – confirmation of rat M1 muscarinic receptor antagonists | shares compounds with M1 antagonist | calcium response (max-min fluorescence) at 10 µM | hit rate 43% among 1,700 | CHO-M1 cells, Fluo-4 calcium, ACh EC80 antagonism; hits give low values | AID 677;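 active = calcium response below the same-plate mean of wells given acetylcholine alone at its 80%-effect dose, minus 3 SD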;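 note: raw fluorescence intensity difference in arbitrary instrument units and not normalized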
# mGluR4 antag – selectivity test for M1 antagonists: human mGluR4 receptor; shares compounds with M1 antagonist; CHO-mGluR4 calcium flux, Fluo-4 fluorescence, glutamate EC80; hits give low values; fluorescence response (max-min) at 10 µM; hit rate 0.9% among 1,700;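 active = fluorescence response below the plate's average for near-maximal glutamate wells, less 3 SD of those wells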;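 note: raw unnormalized fluorescence span taken in the window right after glutamate addition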
# * = called active by the depositor; / = no result given. Most compounds without a hit are left out; they make up all but 6.3% or so of the library.
SMILES,MT1-MMP txn act,M1 antagonist,RORA act,M1 agonist,SF-1 act,M1 antag conf,mGluR4 antag
COc1ccc(N2C(=O)CCC(C(=O)c3ccccc3)=C2C)cc1,1.1,-0.91,-2,-0.012,4,/,/
CCCn1cnc2cc(NCc3ccccn3)ccc21,1.3,-1.5,16,-0.73,44,/,/
Nc1ccc(N2CCN(C(=O)c3ccco3)CC2)cc1,1.1,/,/,/,/,/,/
COC(=O)c1ccc(C(NC(=O)OCc2ccccc2)/C(F)=C/[C@@H](C)C(=O)N(C)Cc2cccnc2)cc1 (some centres not stated),1.1,/,/,/,/,/,/
CCc1ccc(NC(=O)CCn2ccnc2C)cc1,1.1,/,/,/,/,/,/
CC(C)OC(=O)CSc1nnc(-c2ccc(O)cc2)n1Cc1ccccc1,1,-3.3*,-9,0.0028,12,648,237
Cc1ccc(NC(=O)NC(=O)N(c2ccccc2)S(C)(=O)=O)cc1,1.1,0.46,-2,0.35,11,/,/
COc1cc(NC(=O)c2ccc(C)cc2)c(OC)cc1NC(=O)CN1CCOCC1,1.2,-0.34,15,0.036,-2,/,/
COc1ccc(N2C(=O)CC(N3CCN(C4CCc5ccccc5C4)CC3)C2=O)cc1 (configuration not stated),1.1,-2.3*,-5,0.049,-10,435,223
COc1ccc(CN2CC(C(=O)NCc3cccc(OC)c3)CC2=O)cc1 (configuration not stated),1.1,1,8,0.78,-22,/,/
COCCNc1nc(SCC(=O)N2CCN(c3ccccc3OC)CC2)nc2ccccc12,1.4,-3.4*,-8,6.2,-4,503*,222
CC(=O)N(C)c1nnc(-c2ccccn2)s1,1.8,/,/,/,/,/,/
CC(=O)c1ccc(OCC(O)CN2C(C)(C)CC(O)CC2(C)C)cc1 (configuration not stated),1.1,-3.1*,2,0.087,-4,622,243
Cc1ccc(Cn2c(SCCN3CCCCC3)nc3c2c(=O)n(C)c(=O)n3C)cc1,1.1,-3.9*,11,-2,-8,267*,247
CC(C)Cn1cc(C(=O)NCC2CCCO2)c2c3ccccc3n(C)c2c1=O (configuration not stated),1.2,-5.9*,16,1.6,-7,577,212
COC(=O)c1cc2ccsc2n1Cc1nc(-c2ccc(OC)cc2)oc1C,1,-5.5*,-25,-0.95,0,474*,240
CN1CCN(C(=O)N2c3ccccc3C=Cc3ccccc32)CC1,1.2,-18*,8,1.8,4,20*,198
CN1C(=O)C2ON(c3ccccc3)C(c3cccs3)C2C1=O (configuration not stated),1.1,-2.7*,-15,-0.021,24,575,224
COCc1cc(=O)n2[nH]c(-c3ccccc3)cc2n1,1.4,0.28,22,-0.35,30,/,/
CC(=O)c1ccc(C(C)(C)c2ccc(C(C)=O)s2)s1,1.2,-2.6*,-9,-0.01,-9,518*,263
CC12CN3CC(C)(CN(C1)C3c1ccc(Br)cc1)C2 (configuration not stated),1.1,-3.7*,-29,-0.34,18,387*,251
Cn1c(=O)cc(OCC(=O)N2CCC(N3CCCCC3)CC2)c2ccccc21,1.3,-0.29,-4,0.3,16,/,/
CCn1c(CNc2ccccc2Cl)nnc1SCCN1CCCCC1,1.4,-4.4*,-1,-0.037,-2,271*,204
Cn1c(=O)c2c(nc(SCCN3CCCCC3)n2Cc2ccccc2)n(C)c1=O,1.2,-4.7*,-6,-1.1,-5,246*,247
O=S(=O)(c1ccc(OCC(O)CN2CCc3ccccc3C2)cc1)N1CCOCC1 (configuration not stated),1.1,-3.7*,9,0.62,-2,422*,252
SMILES,MT1-MMP txn act,M1 antagonist,RORA act,M1 agonist,SF-1 act,M1 antag conf,mGluR4 antag
CCCn1c2c(c(O)c(C(=O)Nc3ncccc3C)c1=O)CCCC2,1.1,-2.3*,1,-1.1,-21,421*,208
N#Cc1c(NCc2ccccc2)ccnc1NCc1cccnc1,0.9,-4.3*,6,-0.08,-33,441*,262
CCOC(=O)C(C(=O)Nc1ccc(C)cc1)C1CCCCC1 (configuration not stated),1.2,/,/,/,/,/,/
CCOC(=O)N1CCN(C(=O)c2oc3ccc(S(=O)(=O)N4CCCCCC4)cc3c2C)CC1,/,-2*,14,-0.15,8,598,236
CN1CCN(CCCNC(=O)c2cc3c(-c4ccc(Cl)cc4)nn(C)c3s2)CC1,0.9,-0.88,24,0.14,9,/,/
COc1cccc(CC(=O)NCC2COc3ccccc3O2)c1OC (configuration not stated),1,-12*,-5,0.34,-10,701,230
O=C(C1CCC(C(=O)N2CCc3ccccc32)CC1)N1CCc2ccccc21 (configuration not stated),1,1,-2,0.7,-16,/,/
